Test system: U2OS
Assay: Multiplex assay against U2OS
Type: toxicity, cell-based
Conditions: human
Procedure, shortened: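 Live cells were stained at seeding with Hoechst33342, BioTracker Green Microtubule Cytoskeleton Dye, MitoTracker Red and Annexin V Alexa Fluor 680, then imaged on a CQ1 microscope at 37°C and 5% CO2 after compound addition. CellPathfinder machine-learning gating split cells into Hoechst high-intensity objects or normal cells. Normal cells were split into healthy, pyknosed or fragmented nuclei, and pyknosed cells into mitotic or apoptotic. Tubulin, mitochondrial-mass and membrane-permeability phenotypes are per cents of healthy-nucleus cells.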

[1] = 12 h, 1 µM, compound concentration 1 uM, replicate 1
[2] = 12 h, 1 µM, compound concentration 1 uM, replicate 2
[3] = 12 h, 10 µM, compound concentration 10 uM, replicate 1
[4] = 12 h, 10 µM, compound concentration 10 uM, replicate 2
[5] = 24 h, 1 µM, compound concentration 1 uM, replicate 1
[6] = 24 h, 1 µM, compound concentration 1 uM, replicate 2
[7] = 24 h, 10 µM, compound concentration 10 uM, replicate 1
[8] = 24 h, 10 µM, compound concentration 10 uM, replicate 2
[9] = 48 h, 1 µM, compound concentration 1 uM, replicate 1
[10] = 48 h, 1 µM, compound concentration 1 uM, replicate 2
[11] = 48 h, 10 µM, compound concentration 10 uM, replicate 1
[12] = 48 h, 10 µM, compound concentration 10 uM, replicate 2

CCOc1cc(C(=O)N2CCC(N3CCN(C)CC3)CC2)ccc1Nc1ncc2c(n1)N(C1CCCC1)c1ccccc1C(=O)N2C
Population Apoptotic (%) [1]: 73%
Population Fragmented Nuclei (%) [1]: 14%
Population Healthy Nuclei (%) [1]: 70%
Population Hoechst High Intensity Objects (%) [1]: 6%
Population Membrane Permeable-Phenotype (%) [1]: 8%
Population Mitochondria Different-Phenotype (%) [1]: 75%
Population Mitotic Cells (%) [1]: 26%
Population Normal (%) [1]: 93%
Population Pyknosed Nuclei (%) [1]: 15%
Population Tubulin-Different-Phenotype (%) [1]: 69%
Total Cell Count [1]: 153
Population Apoptotic (%) [2]: 75%
Population Fragmented Nuclei (%) [2]: 6%
Population Healthy Nuclei (%) [2]: 80%
Population Hoechst High Intensity Objects (%) [2]: 10%
Population Membrane Permeable-Phenotype (%) [2]: 4%
Population Mitochondria Different-Phenotype (%) [2]: 76%
Population Mitotic Cells (%) [2]: 25%
Population Normal (%) [2]: 89%
Population Pyknosed Nuclei (%) [2]: 12%
Population Tubulin-Different-Phenotype (%) [2]: 48%
Total Cell Count [2]: 67
Population Apoptotic (%) [3]: 83%
Population Fragmented Nuclei (%) [3]: 19%
Population Healthy Nuclei (%) [3]: 48%
Population Hoechst High Intensity Objects (%) [3]: 7%
Population Membrane Permeable-Phenotype (%) [3]: 95%
Population Mitochondria Different-Phenotype (%) [3]: 97%
Population Mitotic Cells (%) [3]: 16%
Population Normal (%) [3]: 92%
Population Pyknosed Nuclei (%) [3]: 32%
Population Tubulin-Different-Phenotype (%) [3]: 100%
Total Cell Count [3]: 181
Population Apoptotic (%) [4]: 92%
Population Fragmented Nuclei (%) [4]: 21%
Population Healthy Nuclei (%) [4]: 50%
Population Hoechst High Intensity Objects (%) [4]: 6%
Population Membrane Permeable-Phenotype (%) [4]: 93%
Population Mitotic Cells (%) [4]: 7%
Population Normal (%) [4]: 93%
Population Pyknosed Nuclei (%) [4]: 27%
Total Cell Count [4]: 69
Population Apoptotic (%) [5]: 50%
Population Healthy Nuclei (%) [5]: 61%
Population Hoechst High Intensity Objects (%) [5]: 4%
Population Membrane Permeable-Phenotype (%) [5]: 2%
Population Mitochondria Different-Phenotype (%) [5]: 64%
Population Mitotic Cells (%) [5]: 50%
Population Normal (%) [5]: 95%
Population Pyknosed Nuclei (%) [5]: 22%
Population Tubulin-Different-Phenotype (%) [5]: 17%
Total Cell Count [5]: 142
Population Apoptotic (%) [6]: 22%
Population Fragmented Nuclei (%) [6]: 16%
Population Healthy Nuclei (%) [6]: 72%
Population Hoechst High Intensity Objects (%) [6]: 5%
Population Membrane Permeable-Phenotype (%) [6]: 5%
Population Mitochondria Different-Phenotype (%) [6]: 65%
Population Mitotic Cells (%) [6]: 77%
Population Normal (%) [6]: 94%
Population Pyknosed Nuclei (%) [6]: 11%
Population Tubulin-Different-Phenotype (%) [6]: 27%
Total Cell Count [6]: 71
Population Apoptotic (%) [7]: 92%
Population Fragmented Nuclei (%) [7]: 23%
Population Healthy Nuclei (%) [7]: 17%
Population Hoechst High Intensity Objects (%) [7]: 7%
Population Membrane Permeable-Phenotype (%) [7]: 93%
Population Mitochondria Different-Phenotype (%) [7]: 100%
Population Mitotic Cells (%) [7]: 7%
Population Normal (%) [7]: 92%
Total Cell Count [7]: 215
Population Apoptotic (%) [8]: 88%
Population Fragmented Nuclei (%) [8]: 10%
Population Healthy Nuclei (%) [8]: 30%
Population Hoechst High Intensity Objects (%) [8]: 11%
Population Membrane Permeable-Phenotype (%) [8]: 100%
Population Mitochondria Different-Phenotype (%) [8]: 96%
Population Mitotic Cells (%) [8]: 11%
Population Normal (%) [8]: 88%
Population Pyknosed Nuclei (%) [8]: 59%
Population Tubulin-Different-Phenotype (%) [8]: 100%
Total Cell Count [8]: 85
Population Apoptotic (%) [9]: 53%
Population Fragmented Nuclei (%) [9]: 15%
Population Healthy Nuclei (%) [9]: 64%
Population Hoechst High Intensity Objects (%) [9]: 3%
Population Membrane Permeable-Phenotype (%) [9]: 1%
Population Mitochondria Different-Phenotype (%) [9]: 28%
Population Mitotic Cells (%) [9]: 46%
Population Normal (%) [9]: 96%
Population Pyknosed Nuclei (%) [9]: 19%
Population Tubulin-Different-Phenotype (%) [9]: 9%
Total Cell Count [9]: 151
Population Apoptotic (%) [10]: 42%
Population Fragmented Nuclei (%) [10]: 13%
Population Healthy Nuclei (%) [10]: 72%
Population Hoechst High Intensity Objects (%) [10]: 5%
Population Membrane Permeable-Phenotype (%) [10]: 12%
Population Mitochondria Different-Phenotype (%) [10]: 40%
Population Mitotic Cells (%) [10]: 57%
Population Normal (%) [10]: 94%
Population Pyknosed Nuclei (%) [10]: 14%
Population Tubulin-Different-Phenotype (%) [10]: 25%
Total Cell Count [10]: 81
Population Apoptotic (%) [11]: 93%
Population Fragmented Nuclei (%) [11]: 34%
Population Healthy Nuclei (%) [11]: 1%
Population Hoechst High Intensity Objects (%) [11]: 14%
Population Membrane Permeable-Phenotype (%) [11]: 100%
Population Mitochondria Different-Phenotype (%) [11]: 100%
Population Mitotic Cells (%) [11]: 6%
Population Normal (%) [11]: 85%
Population Pyknosed Nuclei (%) [11]: 63%
Population Tubulin-Different-Phenotype (%) [11]: 100%
Total Cell Count [11]: 281
Population Apoptotic (%) [12]: 100%
Population Fragmented Nuclei (%) [12]: 16%
Population Healthy Nuclei (%) [12]: 20%
Population Hoechst High Intensity Objects (%) [12]: 18%
Population Membrane Permeable-Phenotype (%) [12]: 93%
Population Mitochondria Different-Phenotype (%) [12]: 86%
Population Mitotic Cells (%) [12]: 0%
Population Normal (%) [12]: 81%
Population Pyknosed Nuclei (%) [12]: 62%
Population Tubulin-Different-Phenotype (%) [12]: 93%
Total Cell Count [12]: 103

CCCn1c(=O)c2[nH]c(-c3cnn(Cc4cccc(C(F)(F)F)c4)c3)nc2n(CC)c1=O [GS 6201]
Population Apoptotic (%) [1]: 28%
Population Fragmented Nuclei (%) [1]: 8%
Population Healthy Nuclei (%) [1]: 78%
Population Hoechst High Intensity Objects (%) [1]: 9%
Population Membrane Permeable-Phenotype (%) [1]: 14%
Population Mitochondria Different-Phenotype (%) [1]: 5%
Population Mitotic Cells (%) [1]: 71%
Population Normal (%) [1]: 90%
Population Pyknosed Nuclei (%) [1]: 13%
Population Tubulin-Different-Phenotype (%) [1]: 14%
Total Cell Count [1]: 1120
Population Apoptotic (%) [2]: 42%
Population Fragmented Nuclei (%) [2]: 4%
Population Healthy Nuclei (%) [2]: 88%
Population Hoechst High Intensity Objects (%) [2]: 2%
Population Membrane Permeable-Phenotype (%) [2]: 8%
Population Mitochondria Different-Phenotype (%) [2]: 9%
Population Mitotic Cells (%) [2]: 57%
Population Normal (%) [2]: 97%
Population Pyknosed Nuclei (%) [2]: 7%
Population Tubulin-Different-Phenotype (%) [2]: 28%
Total Cell Count [2]: 75
Population Apoptotic (%) [3]: 35%
Population Fragmented Nuclei (%) [3]: 34%
Population Healthy Nuclei (%) [3]: 52%
Population Hoechst High Intensity Objects (%) [3]: 19%
Population Membrane Permeable-Phenotype (%) [3]: 51%
Population Mitochondria Different-Phenotype (%) [3]: 31%
Population Mitotic Cells (%) [3]: 64%
Population Normal (%) [3]: 80%
Population Pyknosed Nuclei (%) [3]: 12%
Population Tubulin-Different-Phenotype (%) [3]: 82%
Total Cell Count [3]: 118
Population Apoptotic (%) [4]: 50%
Population Fragmented Nuclei (%) [4]: 17%
Population Healthy Nuclei (%) [4]: 77%
Population Hoechst High Intensity Objects (%) [4]: 5%
Population Membrane Permeable-Phenotype (%) [4]: 3%
Population Mitochondria Different-Phenotype (%) [4]: 20%
Population Mitotic Cells (%) [4]: 50%
Population Normal (%) [4]: 94%
Population Pyknosed Nuclei (%) [4]: 4%
Population Tubulin-Different-Phenotype (%) [4]: 10%
Total Cell Count [4]: 98
Population Apoptotic (%) [5]: 27%
Population Fragmented Nuclei (%) [5]: 8%
Population Healthy Nuclei (%) [5]: 82%
Population Hoechst High Intensity Objects (%) [5]: 7%
Population Membrane Permeable-Phenotype (%) [5]: 7%
Population Mitochondria Different-Phenotype (%) [5]: 7%
Population Mitotic Cells (%) [5]: 72%
Population Normal (%) [5]: 92%
Population Pyknosed Nuclei (%) [5]: 8%
Population Tubulin-Different-Phenotype (%) [5]: 8%
Total Cell Count [5]: 2066
Population Apoptotic (%) [6]: 50%
Population Fragmented Nuclei (%) [6]: 5%
Population Healthy Nuclei (%) [6]: 90%
Population Hoechst High Intensity Objects (%) [6]: 4%
Population Membrane Permeable-Phenotype (%) [6]: 2%
Population Mitochondria Different-Phenotype (%) [6]: 10%
Population Mitotic Cells (%) [6]: 50%
Population Normal (%) [6]: 95%
Population Pyknosed Nuclei (%) [6]: 4%
Population Tubulin-Different-Phenotype (%) [6]: 30%
Total Cell Count [6]: 81
Population Apoptotic (%) [7]: 64%
Population Fragmented Nuclei (%) [7]: 44%
Population Healthy Nuclei (%) [7]: 41%
Population Hoechst High Intensity Objects (%) [7]: 16%
Population Membrane Permeable-Phenotype (%) [7]: 47%
Population Mitochondria Different-Phenotype (%) [7]: 31%
Population Mitotic Cells (%) [7]: 35%
Population Normal (%) [7]: 83%
Population Pyknosed Nuclei (%) [7]: 14%
Population Tubulin-Different-Phenotype (%) [7]: 58%
Total Cell Count [7]: 133
Population Apoptotic (%) [8]: 50%
Population Fragmented Nuclei (%) [8]: 17%
Population Healthy Nuclei (%) [8]: 72%
Population Hoechst High Intensity Objects (%) [8]: 3%
Population Membrane Permeable-Phenotype (%) [8]: 5%
Population Mitochondria Different-Phenotype (%) [8]: 11%
Population Mitotic Cells (%) [8]: 50%
Population Normal (%) [8]: 96%
Population Pyknosed Nuclei (%) [8]: 10%
Population Tubulin-Different-Phenotype (%) [8]: 9%
Total Cell Count [8]: 139
Population Apoptotic (%) [9]: 44%
Population Fragmented Nuclei (%) [9]: 8%
Population Healthy Nuclei (%) [9]: 82%
Population Hoechst High Intensity Objects (%) [9]: 1%
Population Membrane Permeable-Phenotype (%) [9]: 3%
Population Mitochondria Different-Phenotype (%) [9]: 11%
Population Mitotic Cells (%) [9]: 55%
Population Normal (%) [9]: 98%
Population Pyknosed Nuclei (%) [9]: 9%
Population Tubulin-Different-Phenotype (%) [9]: 7%
Total Cell Count [9]: 2377
Population Apoptotic (%) [10]: 41%
Population Fragmented Nuclei (%) [10]: 2%
Population Healthy Nuclei (%) [10]: 91%
Population Membrane Permeable-Phenotype (%) [10]: 1%
Population Mitochondria Different-Phenotype (%) [10]: 13%
Population Mitotic Cells (%) [10]: 58%
Population Pyknosed Nuclei (%) [10]: 5%
Population Tubulin-Different-Phenotype (%) [10]: 35%
Total Cell Count [10]: 110
Population Apoptotic (%) [11]: 67%
Population Fragmented Nuclei (%) [11]: 51%
Population Healthy Nuclei (%) [11]: 34%
Population Hoechst High Intensity Objects (%) [11]: 13%
Population Membrane Permeable-Phenotype (%) [11]: 50%
Population Mitochondria Different-Phenotype (%) [11]: 29%
Population Mitotic Cells (%) [11]: 32%
Population Normal (%) [11]: 86%
Population Pyknosed Nuclei (%) [11]: 13%
Population Tubulin-Different-Phenotype (%) [11]: 47%
Total Cell Count [11]: 198
Population Apoptotic (%) [12]: 22%
Population Fragmented Nuclei (%) [12]: 12%
Population Healthy Nuclei (%) [12]: 80%
Population Hoechst High Intensity Objects (%) [12]: 2%
Population Membrane Permeable-Phenotype (%) [12]: 9%
Population Mitochondria Different-Phenotype (%) [12]: 13%
Population Mitotic Cells (%) [12]: 77%
Population Normal (%) [12]: 97%
Population Pyknosed Nuclei (%) [12]: 6%
Population Tubulin-Different-Phenotype (%) [12]: 13%
Total Cell Count [12]: 214
